From ChEMBL document CHEMBL3120102, “Structure-based design, synthesis and biological evaluation of novel anthra[1,2-d]imidazole-6,11-dione homologues as potential antitumor agents” (2013)

What was measured:
Assay type in all cases: functional
MDA-MB-231 = assay: Cytotoxicity against human MDA-MB-231 cells assessed as growth inhibition after 48 hrs by SRB assay
Outline: (§1)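 NCI 60-cell-line screen, five-dose stage: each cell line exposed for 48 h to five concentrations spanning five log steps; cellular protein measured by sulforhodamine B colorimetry. A time-zero cell control and plates without drug are used to derive GI50, TGI and LC50 from log-concentration dose-response curves.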

SR = assay: Cytotoxicity against human SR cells assessed as growth inhibition after 48 hrs by SRB assay
Outline: (§2)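 NCI 60-cell-line screen, two stages. Five-dose testing at […]. Cellular protein measured by sulforhodamine B colorimetry after 48 h drug exposure. A time-zero control and drug-free plates are used to derive GI50, TGI and LC50 from dose-response curves plotted as log10 concentration per cell line.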

M14 = assay: Cytotoxicity against human M14 cells assessed as growth inhibition after 48 hrs by SRB assay
Outline: (§3)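 NCI 60-cell-line five-dose screen at […]. Drug exposure was 48 h, followed by sulforhodamine B protein staining. GI50, TGI and LC50 were calculated against a time-zero control and untreated plates, with dose–response curves plotted from log10 concentration.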

CCRF-CEM = assay: Cytotoxicity against human CCRF-CEM cells assessed as growth inhibition after 48 hrs by SRB assay; outline: as §3
HT-29 = assay: Cytotoxicity against human HT-29 cells assessed as cell growth at 10 uM after 48 hrs by SRB assay; conditions: HT-29, 48 h, read-out: Activity
NCI-H23 = assay: Cytotoxicity against human NCI-H23 cells assessed as growth inhibition after 48 hrs by SRB assay; outline: as §1
NCI-H226 = assay: Cytotoxicity against human NCI-H226 cells assessed as growth inhibition after 48 hrs by SRB assay; outline: as §1
A498 = assay: Cytotoxicity against human A498 cells assessed as growth inhibition after 48 hrs by SRB assay; outline: as §3
UACC-62 = assay: Cytotoxicity against human UACC62 cells assessed as growth inhibition after 48 hrs by SRB assay; outline: as §2
HCT-15 = assay: Cytotoxicity against human HCT15 cells assessed as growth inhibition after 48 hrs by SRB assay; outline: as §3
PC-3 = assay: Cytotoxicity against human PC3 cells assessed as growth inhibition after 48 hrs by SRB assay; outline: as §1
OVCAR-5 = assay: (§4) Cytotoxicity against human OVCAR5 cells assessed as growth inhibition after 48 hrs by SRB assay; outline: as §1
[1] = as §4; conditions: OVCAR-5, 48 h; outline: as §1
RXF 393 = assay: Cytotoxicity against human RXF393 cells assessed as growth inhibition after 48 hrs by SRB assay; outline: as §1
NCI-H460 = assay: Cytotoxicity against human NCI-H460 cells assessed as growth inhibition after 48 hrs by SRB assay; outline: as §1
OVCAR-3 = assay: Cytotoxicity against human OVCAR3 cells assessed as growth inhibition after 48 hrs by SRB assay; outline: as §1
NCI-H322M = assay: Cytotoxicity against human NCI-H322M cells assessed as growth inhibition after 48 hrs by SRB assay; outline: as §1
HCT-116 = assay: Cytotoxicity against human HCT116 cells assessed as growth inhibition after 48 hrs by SRB assay; outline: as §3
SF-295 = assay: Cytotoxicity against human SF295 cells assessed as growth inhibition after 48 hrs by SRB assay; outline: as §1
MDA-MB-435 = assay: Cytotoxicity against human MDA-MB-435 cells assessed as growth inhibition after 48 hrs by SRB assay; outline: as §1
SK-OV-3 = assay: Cytotoxicity against human SKOV3 cells assessed as growth inhibition after 48 hrs by SRB assay; outline: as §1
HL-60(TB) = assay: Cytotoxicity against human HL-60(TB) cells assessed as growth inhibition after 48 hrs by SRB assay
Outline: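 NCI 60-cell panel five-concentration stage (0.01, 0.1, 1, 10, 100) in HL-60(TB). Cellular protein was measured by sulforhodamine B colorimetry after 48 h of exposure. A time-zero cell control and untreated plates allowed calculation of GI50, TGI and LC50. These were read from log10 concentration dose-response curves.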

BT-549 = assay: Cytotoxicity against human BT549 cells assessed as growth inhibition after 48 hrs by SRB assay; outline: as §3
SK-MEL-28 = assay: Cytotoxicity against human SK-MEL-28 cells assessed as growth inhibition after 48 hrs by SRB assay; outline: as §1
Malme-3M = assay: Cytotoxicity against human MALME-3M cells assessed as growth inhibition after 48 hrs by SRB assay; outline: as §3

CCCSc1nc2ccc3c(c2[nH]1)C(=O)c1ccccc1C3=O
growth inhibition (GI) (MDA-MB-231): Dose-dependent effect
GI50 (MDA-MB-231; MDA-MB-231, 48 h): 5.14 µM
LC50 (MDA-MB-231; MDA-MB-231, 48 h): > 100 µM
TGI (MDA-MB-231; MDA-MB-231, 48 h): > 100 µM
GI50 (SR): 4.63 µM
LC50 (50% lethal concentration) (SR): > 100 µM
TGI (SR): > 100 µM
growth inhibition (GI) (SR): Dose-dependent effect
growth inhibition (GI) (M14): Dose-dependent effect
GI50 (M14; M14, 48 h): > 100 µM
LC50 (M14; M14, 48 h): > 100 µM
TGI (M14; M14, 48 h): > 100 µM
GI50 (CCRF-CEM): > 100 µM
LC50 (CCRF-CEM): > 100 µM
TGI (CCRF-CEM): > 100 µM
growth inhibition (GI) (CCRF-CEM): Dose-dependent effect
growth at 10 µM (HT-29): 75.1%
growth inhibition (GI) (NCI-H23): Dose-dependent effect
GI50 (NCI-H23; NCI-H23, 48 h): 48 µM
LC50 (NCI-H23; NCI-H23, 48 h): > 100 µM
TGI (NCI-H23; NCI-H23, 48 h): > 100 µM
growth inhibition (GI) (NCI-H226): Dose-dependent effect
GI50 (NCI-H226; NCI-H226, 48 h): 4.37 µM
LC50 (NCI-H226; NCI-H226, 48 h): > 100 µM
TGI (NCI-H226; NCI-H226, 48 h): > 100 µM
growth inhibition (GI) (A498): Dose-dependent effect
GI50 (A498; A498, 48 h): 13.9 µM
TGI (A498; A498, 48 h): > 100 µM
CC50 (A498; A498, 48 h, read-out: LC50 (the source's name)): > 100 µM
growth inhibition (GI) (UACC-62): Dose-dependent effect
GI50 (UACC-62; UACC-62, 48 h): 5.78 µM
LC50 (UACC-62; UACC-62, 48 h): > 100 µM
TGI (UACC-62; UACC-62, 48 h): > 100 µM
growth inhibition (GI) (HCT-15): Dose-dependent effect
GI50 (HCT-15; HCT-15, 48 h): > 100 µM
LC50 (concentration killing 50% of cells) (HCT-15; HCT-15, 48 h): > 100 µM
TGI (HCT-15; HCT-15, 48 h): > 100 µM
growth inhibition (GI) (PC-3): Dose-dependent effect
GI50 (PC-3; PC-3, 48 h): 11.3 µM
LC50 (PC-3; PC-3, 48 h): > 100 µM
TGI (PC-3; PC-3, 48 h): > 100 µM
growth inhibition (GI) (OVCAR-5): Dose-dependent effect
GI50 [1]: 58.1 µM
LC50 [1]: > 100 µM
TGI [1]: > 100 µM
growth inhibition (GI) (RXF 393): Dose-dependent effect
GI50 (RXF 393; RXF 393, 48 h): 2.65 µM
TGI (RXF 393; RXF 393, 48 h): 8.1 µM
CC50 (RXF 393; RXF 393, 48 h, read-out: LC50 (the source's name)): > 100 µM
growth inhibition (GI) (NCI-H460): Dose-dependent effect
GI50 (NCI-H460; NCI-H460, 48 h): 44.7 µM
LC50 (NCI-H460; NCI-H460, 48 h): > 100 µM
TGI (NCI-H460; NCI-H460, 48 h): > 100 µM
growth inhibition (GI) (OVCAR-3): Dose-dependent effect
GI50 (OVCAR-3; OVCAR-3, 48 h): 3.97 µM
LC50 (50% lethal concentration) (OVCAR-3; OVCAR-3, 48 h): > 100 µM
TGI (OVCAR-3; OVCAR-3, 48 h): 37.6 µM
GI50 (NCI-H322M): > 100 µM
LC50 (concentration killing 50% of cells relative to time zero) (NCI-H322M): > 100 µM
TGI (NCI-H322M): > 100 µM
growth inhibition (GI) (NCI-H322M): Dose-dependent effect
growth inhibition (GI) (HCT-116): Dose-dependent effect
GI50 (HCT-116; HCT-116, 48 h): 3.06 µM
LC50 (HCT-116; HCT-116, 48 h): > 100 µM
TGI (HCT-116; HCT-116, 48 h): > 100 µM
growth inhibition (GI) (SF-295): Dose-dependent effect
GI50 (SF-295; SF-295, 48 h): 3.19 µM
LC50 (SF-295; SF-295, 48 h): > 100 µM
TGI (SF-295; SF-295, 48 h): 60.2 µM
growth inhibition (GI) (MDA-MB-435): Dose-dependent effect
GI50 (MDA-MB-435; MDA-MB-435, 48 h): > 100 µM
LC50 (MDA-MB-435; MDA-MB-435, 48 h): > 100 µM
TGI (MDA-MB-435; MDA-MB-435, 48 h): > 100 µM
growth inhibition (GI) (SK-OV-3): Dose-dependent effect
GI50 (SK-OV-3; SK-OV-3, 48 h): 3.22 µM
LC50 (concentration killing 50% of cells present at time zero) (SK-OV-3; SK-OV-3, 48 h): > 100 µM
TGI (SK-OV-3; SK-OV-3, 48 h): 20.5 µM
growth inhibition (GI) (HL-60(TB)): Dose-dependent effect
GI50 (HL-60(TB); HL-60, 48 h): 68.4 µM
LC50 (HL-60(TB); HL-60, 48 h): > 100 µM
TGI (HL-60(TB); HL-60, 48 h): > 100 µM
growth inhibition (GI) (BT-549): Dose-dependent effect
GI50 (BT-549; BT-549, 48 h): 33.4 µM
LC50 (concentration killing 50% of cells) (BT-549; BT-549, 48 h): > 100 µM
TGI (BT-549; BT-549, 48 h): > 100 µM
growth inhibition (GI) (SK-MEL-28): Dose-dependent effect
GI50 (SK-MEL-28; SK-MEL-28, 48 h): > 100 µM
LC50 (SK-MEL-28; SK-MEL-28, 48 h): > 100 µM
TGI (SK-MEL-28; SK-MEL-28, 48 h): > 100 µM
GI50 (Malme-3M): 4.27 µM
TGI (Malme-3M): > 100 µM
growth inhibition (GI) (Malme-3M): Dose-dependent effect
CC50 (Malme-3M; read-out: LC50 (the source's name)): > 100 µM
